The subject of data set [1] is P. falciparum (NF54 drug-sensitive strain). As to the kind of experiment: [3H]-hypoxanthine incorporation assay, asexual blood-stage parasites. The data set is classed as cell-based. The note with it: Plasmodium falciparum, NF54, 72 h.
The next data set has as its system P. falciparum 3D7 strain. As to the kind of experiment: In vitro parasite reduction ratio. It is filed as cell-based, Plasmodium falciparum. Conditions: 10× IC50.
The subject of data set [2] is P. falciparum NF54 strain. The data set can be described thus: Erythrocytic IC50 speed and stage specificity assays. The data set is classed as cell-based, Plasmodium falciparum.
For data set [3], the system named is P. berghei. As to the kind of experiment: P. berghei mouse efficacy model. It is filed as in vivo, Plasmodium berghei.
In data set [4] the test system is drug-sensitive 3D7 P. falciparum strain. The data set can be described thus: P. falciparum humanized SCID mouse efficacy model. It is filed as in vivo, Plasmodium falciparum. Conditions: once daily oral for four consecutive days. Put shortly: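 Humanized SCID mice were infected with P. falciparum 3D7. From day 3 after infection, test compound was given orally once daily for 4 days, one mouse per dose level. Blood parasitemia was measured by flow cytometry and ED90 was read at day 7. Whole-blood drug levels were sampled 0–23 h after the first dose (LLOQ 1 ng/mL).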

The subject of another data set is P. falciparum. The data set can be described thus: PKPD. It is filed as in vivo, Plasmodium falciparum. Put shortly:
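A direct-effect composite Emax PKPD model was fitted to humanized SCID mouse P. falciparum efficacy data, allowing for change in kill rate at higher doses. Inputs were modeled blood concentrations from individual-mouse whole-blood PK after once-daily oral dosing for 4 days. The model gave MIC, EC50/EC90 for kill rate and predicted parasitemia after 4 days.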

The subject of data set [5] is P. falciparum late-stage gametocytes (stages IV and V). As to the kind of experiment: Gametocyte viability assay. The data set is classed as cell-based. The note with it: Plasmodium falciparum, read-out: IC50, gametocyte viability (pLDH).
The subject of data set [6] is P. falciparum early-stage (stages I to III) gametocytes expressing luciferase. The data set can be described thus: Gametocyte viability assay. The data set is classed as cell-based, Plasmodium falciparum.
Data set [7] concerns P. falciparum late-stage (stages IV and V) gametocytes expressing luciferase. As to the kind of experiment: Gametocyte viability assay. It is filed as cell-based, Plasmodium falciparum.
The test system of data set [8] is P. falciparum stage V gametocytes. As to the kind of experiment: Male gamete formation. It is filed as cell-based. Conditions: Plasmodium falciparum, 24 h, read-out: potency, inhibition of exflagellation.
In data set [9] the test system is P. falciparum stage V gametocytes (oocysts in mosquito midgut). The data set can be described thus: Indirect standard membrane-feeding assay. It is filed as cell-based. Conditions: Plasmodium falciparum, 24 h, read-out: inhibition of oocyst formation (potency).
The test system is the same in data set [10]. The data set can be described thus: Direct standard membrane-feeding assay. It is filed as cell-based. Conditions: Plasmodium falciparum, read-out: inhibition of the formation of oocysts.
The test system of data set [11] is P. berghei. The data set can be described thus: Mouse-to-mouse transmission model. It is filed as in vivo, Plasmodium berghei. The note with it: 2 mg/kg oral; compared to 6.1 days in control mice. Summed up:
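Female TO mice (6–8 weeks) were infected i.p. with P. berghei clone 507cl1. On day 9, after exflagellation was confirmed, each received one 2 mg/kg oral gavage dose; controls were atovaquone 0.3 mg/kg and sulfadiazine 8.4 mg/kg i.p. Mosquitoes fed, then at day 21 bit naive mice for 20 min. Smears on days 4–10 set patency. Duplicates were combined by generalized linear mixed model against no-drug control.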

For data set [12], the system named is P. cynomolgi liver-stage parasites. As to the kind of experiment: P. cynomolgi liver-stage assay, IC99. The data set is classed as cell-based, Plasmodium cynomolgi.
Data set [13] is described as follows: Plasma concentrations in the prophylactic monkey study. It is filed as in vivo, Macaca mulatta. The note with it: po, 20 mg/kg.
Data set [14] in a line: Plasma concentrations in the radical cure monkey study. It is filed as in vivo, Macaca mulatta.
A short description of data set [15]: Protein binding and blood-to-plasma partitioning. The data set is classed as in vitro ADME.
Data set [16] has as its system P. berghei-infected HepG2 liver cells. The data set can be described thus: P. berghei liver-stage phenotyping in HepG2 cells. The data set is classed as cell-based, Plasmodium berghei. Conditions: 460 nM, 2 to 8 hours after infection. Put shortly:
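Extracellular sporozoites were washed off at 2 h, then cells were exposed to 460 nM test compound or DMSO vehicle. Cells were fixed 8 h after invasion, immunolabeled and imaged by confocal microscopy.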

The subject of data set [17] is P. falciparum Dd2 parasites. The data set can be described thus: microbe, parasite or virus in culture. It is filed as cell-based. Conditions: Plasmodium falciparum.
Data set [18] deals with Dd2 multidrug-resistant parental line. The data set can be described thus: Cross-resistance test, parental line. The data set is classed as cell-based. The note with it: Plasmodium falciparum.
Data set [19] deals with parasites bearing PfPI4K mutation H1484Y. The data set can be described thus: Cross-resistance test, transgenic PI4K-H1484Y line. It is filed as cell-based. Conditions: Plasmodium falciparum.
Data set [20] relates to parasites bearing PfPI4K mutation S1320L. The data set can be described thus: Cross-resistance test, transgenic PI4K-S1320L line. The note with it: Plasmodium falciparum. The data set is classed as cell-based.
In data set [21] the target is T1, PfPI4K (Plasmodium falciparum, UniProt Q8I406). The data set can be described thus: Chemoproteomic competition binding, immobilized MMV666845 beads.
Data set [22] deals with T1, PfPI4K. As to the kind of experiment: Chemoproteomic competition binding, Kinobeads.
The target in a further data set is PI4KB (Q9UBF8) (Homo sapiens, UniProt Q9UBF8). As to the kind of experiment: Chemoproteomic pull-down in K562 cell extract. It is filed as binding. Summed up:
(§1)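 They were incubated 1 h at 4°C with K562 extract (5 mg) preincubated with test compound or buffer. Eluates were alkylated, separated by SDS gel and quantified by isobaric mass tagging LC-MS/MS.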

In another data set the target is PI4KA (P42356) (Homo sapiens, UniProt P42356). The data set can be described thus: Chemoproteomic pull-down in K562 cell extract. The data set is classed as binding. Put shortly:
as §1

The target of another data set is ATM (Q13315) (Homo sapiens, UniProt Q13315). The data set can be described thus: Chemoproteomic pull-down in K562 cell extract. It is filed as binding. Put shortly:
as §1

For the next data set, the target named is TNIK (Q9UKE5) (Homo sapiens, UniProt Q9UKE5). The data set can be described thus: Chemoproteomic pull-down in K562 cell extract. It is filed as binding. Put shortly: as §1
The nature of data set [23]: Allometric scaling to human pharmacokinetics and dose.
The conditions of data set [24]: rats; cited from earlier work.
The conditions of data set [25]: pH 6.5; cited from earlier work.
The nature of another data set: in vivo. The note with it: male (mice, rats), female (monkeys, dogs), Swiss outbred (mice), Sprague Dawley (rats), beagle (dogs), mouse, rat, dog, cynomolgus monkey, iv.
The test system of a further data set is P. cynomolgi. The data set can be described thus: Radical cure study in P. cynomolgi-infected rhesus macaques. Conditions: 20 mg/kg oral daily for 5 days, Cmax 5697 ng/ml.
Where [26] appears, read: Plasmodium falciparum, read-out: IC50, gametocyte viability (luciferase).

As usually defined, the IC90 is the point of the concentration-response curve where the effect stands at 90%. As usually defined, the ED50 is the dose that gives a 50% effect, or the effect in half of the subjects. In general, inhibition refers to the change of the read-out against control, counted positive when it falls. For orientation: Cmax means the highest concentration seen after dosing. As usually defined, the half-life is the time needed for the level to fall by half in the phase considered. Broadly, the fraction unbound is free concentration divided by total concentration. The Kd is the free concentration of one partner at which half of the binding sites on the other are occupied at equilibrium, for simple one-to-one binding. The Vd is a proportionality between amount in the body and measured concentration, not a real space. In general, clearance refers to the rate of elimination divided by the concentration.

Converted amounts (≈) assume the structure as drawn. “And” between values parts separate entries of the source, which are not always exact repeats. Identical values can stand only once. Like-named read-outs stand apart in the source and are kept apart here.

Sequence of PI4KA (P42356) (P42356 whole entry): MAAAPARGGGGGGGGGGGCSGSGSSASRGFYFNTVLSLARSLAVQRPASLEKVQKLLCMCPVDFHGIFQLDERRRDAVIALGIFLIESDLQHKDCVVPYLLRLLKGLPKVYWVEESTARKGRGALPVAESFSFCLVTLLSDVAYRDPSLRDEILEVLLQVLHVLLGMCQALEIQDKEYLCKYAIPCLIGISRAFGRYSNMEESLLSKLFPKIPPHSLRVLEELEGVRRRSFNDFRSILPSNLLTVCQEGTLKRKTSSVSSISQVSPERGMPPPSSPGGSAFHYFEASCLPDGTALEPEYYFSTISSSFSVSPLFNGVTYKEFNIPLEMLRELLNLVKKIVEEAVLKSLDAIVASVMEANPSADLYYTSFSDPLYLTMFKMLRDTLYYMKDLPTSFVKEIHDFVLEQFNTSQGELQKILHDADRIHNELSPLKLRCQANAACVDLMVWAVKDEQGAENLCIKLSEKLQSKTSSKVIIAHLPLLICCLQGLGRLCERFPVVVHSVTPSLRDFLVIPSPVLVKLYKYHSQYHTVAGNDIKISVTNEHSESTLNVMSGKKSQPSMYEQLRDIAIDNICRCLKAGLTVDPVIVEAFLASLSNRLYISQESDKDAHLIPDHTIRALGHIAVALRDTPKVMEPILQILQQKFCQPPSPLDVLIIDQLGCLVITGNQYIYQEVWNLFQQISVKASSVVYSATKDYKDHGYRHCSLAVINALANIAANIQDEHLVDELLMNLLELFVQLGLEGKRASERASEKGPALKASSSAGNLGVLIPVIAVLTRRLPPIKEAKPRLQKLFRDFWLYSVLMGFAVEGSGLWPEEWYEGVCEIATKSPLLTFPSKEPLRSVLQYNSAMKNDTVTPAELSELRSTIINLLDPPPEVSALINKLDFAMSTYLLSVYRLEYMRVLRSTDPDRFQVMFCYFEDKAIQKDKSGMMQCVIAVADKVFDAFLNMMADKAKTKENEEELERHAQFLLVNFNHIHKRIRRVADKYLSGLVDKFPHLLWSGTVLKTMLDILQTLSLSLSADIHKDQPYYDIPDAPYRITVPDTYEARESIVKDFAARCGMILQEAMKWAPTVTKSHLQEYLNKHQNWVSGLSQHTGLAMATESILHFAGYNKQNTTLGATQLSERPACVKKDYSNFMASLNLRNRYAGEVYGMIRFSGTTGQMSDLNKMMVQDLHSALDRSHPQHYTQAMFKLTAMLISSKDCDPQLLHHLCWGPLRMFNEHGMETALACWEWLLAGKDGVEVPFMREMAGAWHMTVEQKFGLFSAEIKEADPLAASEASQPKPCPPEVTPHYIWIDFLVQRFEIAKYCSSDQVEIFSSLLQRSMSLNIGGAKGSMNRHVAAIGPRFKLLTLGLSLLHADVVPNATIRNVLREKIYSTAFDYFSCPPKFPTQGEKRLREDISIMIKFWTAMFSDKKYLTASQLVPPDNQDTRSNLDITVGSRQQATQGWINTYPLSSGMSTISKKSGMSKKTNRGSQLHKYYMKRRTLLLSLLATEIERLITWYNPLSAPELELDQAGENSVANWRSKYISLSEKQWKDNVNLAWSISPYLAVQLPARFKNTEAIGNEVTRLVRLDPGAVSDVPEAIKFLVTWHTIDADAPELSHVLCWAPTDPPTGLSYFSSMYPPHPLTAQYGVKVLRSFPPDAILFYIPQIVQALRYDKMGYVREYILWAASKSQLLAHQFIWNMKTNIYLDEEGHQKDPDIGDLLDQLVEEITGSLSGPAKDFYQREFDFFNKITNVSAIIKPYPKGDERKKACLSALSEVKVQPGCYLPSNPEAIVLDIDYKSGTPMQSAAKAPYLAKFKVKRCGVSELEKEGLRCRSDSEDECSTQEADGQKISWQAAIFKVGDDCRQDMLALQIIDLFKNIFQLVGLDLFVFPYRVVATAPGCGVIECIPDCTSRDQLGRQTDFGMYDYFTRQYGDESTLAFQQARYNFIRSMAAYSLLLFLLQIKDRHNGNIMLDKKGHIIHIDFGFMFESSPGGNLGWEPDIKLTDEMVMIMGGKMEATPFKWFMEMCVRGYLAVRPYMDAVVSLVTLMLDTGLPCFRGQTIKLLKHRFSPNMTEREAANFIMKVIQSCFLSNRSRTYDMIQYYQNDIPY
Sequence of ATM (Q13315) (Q13315 whole entry): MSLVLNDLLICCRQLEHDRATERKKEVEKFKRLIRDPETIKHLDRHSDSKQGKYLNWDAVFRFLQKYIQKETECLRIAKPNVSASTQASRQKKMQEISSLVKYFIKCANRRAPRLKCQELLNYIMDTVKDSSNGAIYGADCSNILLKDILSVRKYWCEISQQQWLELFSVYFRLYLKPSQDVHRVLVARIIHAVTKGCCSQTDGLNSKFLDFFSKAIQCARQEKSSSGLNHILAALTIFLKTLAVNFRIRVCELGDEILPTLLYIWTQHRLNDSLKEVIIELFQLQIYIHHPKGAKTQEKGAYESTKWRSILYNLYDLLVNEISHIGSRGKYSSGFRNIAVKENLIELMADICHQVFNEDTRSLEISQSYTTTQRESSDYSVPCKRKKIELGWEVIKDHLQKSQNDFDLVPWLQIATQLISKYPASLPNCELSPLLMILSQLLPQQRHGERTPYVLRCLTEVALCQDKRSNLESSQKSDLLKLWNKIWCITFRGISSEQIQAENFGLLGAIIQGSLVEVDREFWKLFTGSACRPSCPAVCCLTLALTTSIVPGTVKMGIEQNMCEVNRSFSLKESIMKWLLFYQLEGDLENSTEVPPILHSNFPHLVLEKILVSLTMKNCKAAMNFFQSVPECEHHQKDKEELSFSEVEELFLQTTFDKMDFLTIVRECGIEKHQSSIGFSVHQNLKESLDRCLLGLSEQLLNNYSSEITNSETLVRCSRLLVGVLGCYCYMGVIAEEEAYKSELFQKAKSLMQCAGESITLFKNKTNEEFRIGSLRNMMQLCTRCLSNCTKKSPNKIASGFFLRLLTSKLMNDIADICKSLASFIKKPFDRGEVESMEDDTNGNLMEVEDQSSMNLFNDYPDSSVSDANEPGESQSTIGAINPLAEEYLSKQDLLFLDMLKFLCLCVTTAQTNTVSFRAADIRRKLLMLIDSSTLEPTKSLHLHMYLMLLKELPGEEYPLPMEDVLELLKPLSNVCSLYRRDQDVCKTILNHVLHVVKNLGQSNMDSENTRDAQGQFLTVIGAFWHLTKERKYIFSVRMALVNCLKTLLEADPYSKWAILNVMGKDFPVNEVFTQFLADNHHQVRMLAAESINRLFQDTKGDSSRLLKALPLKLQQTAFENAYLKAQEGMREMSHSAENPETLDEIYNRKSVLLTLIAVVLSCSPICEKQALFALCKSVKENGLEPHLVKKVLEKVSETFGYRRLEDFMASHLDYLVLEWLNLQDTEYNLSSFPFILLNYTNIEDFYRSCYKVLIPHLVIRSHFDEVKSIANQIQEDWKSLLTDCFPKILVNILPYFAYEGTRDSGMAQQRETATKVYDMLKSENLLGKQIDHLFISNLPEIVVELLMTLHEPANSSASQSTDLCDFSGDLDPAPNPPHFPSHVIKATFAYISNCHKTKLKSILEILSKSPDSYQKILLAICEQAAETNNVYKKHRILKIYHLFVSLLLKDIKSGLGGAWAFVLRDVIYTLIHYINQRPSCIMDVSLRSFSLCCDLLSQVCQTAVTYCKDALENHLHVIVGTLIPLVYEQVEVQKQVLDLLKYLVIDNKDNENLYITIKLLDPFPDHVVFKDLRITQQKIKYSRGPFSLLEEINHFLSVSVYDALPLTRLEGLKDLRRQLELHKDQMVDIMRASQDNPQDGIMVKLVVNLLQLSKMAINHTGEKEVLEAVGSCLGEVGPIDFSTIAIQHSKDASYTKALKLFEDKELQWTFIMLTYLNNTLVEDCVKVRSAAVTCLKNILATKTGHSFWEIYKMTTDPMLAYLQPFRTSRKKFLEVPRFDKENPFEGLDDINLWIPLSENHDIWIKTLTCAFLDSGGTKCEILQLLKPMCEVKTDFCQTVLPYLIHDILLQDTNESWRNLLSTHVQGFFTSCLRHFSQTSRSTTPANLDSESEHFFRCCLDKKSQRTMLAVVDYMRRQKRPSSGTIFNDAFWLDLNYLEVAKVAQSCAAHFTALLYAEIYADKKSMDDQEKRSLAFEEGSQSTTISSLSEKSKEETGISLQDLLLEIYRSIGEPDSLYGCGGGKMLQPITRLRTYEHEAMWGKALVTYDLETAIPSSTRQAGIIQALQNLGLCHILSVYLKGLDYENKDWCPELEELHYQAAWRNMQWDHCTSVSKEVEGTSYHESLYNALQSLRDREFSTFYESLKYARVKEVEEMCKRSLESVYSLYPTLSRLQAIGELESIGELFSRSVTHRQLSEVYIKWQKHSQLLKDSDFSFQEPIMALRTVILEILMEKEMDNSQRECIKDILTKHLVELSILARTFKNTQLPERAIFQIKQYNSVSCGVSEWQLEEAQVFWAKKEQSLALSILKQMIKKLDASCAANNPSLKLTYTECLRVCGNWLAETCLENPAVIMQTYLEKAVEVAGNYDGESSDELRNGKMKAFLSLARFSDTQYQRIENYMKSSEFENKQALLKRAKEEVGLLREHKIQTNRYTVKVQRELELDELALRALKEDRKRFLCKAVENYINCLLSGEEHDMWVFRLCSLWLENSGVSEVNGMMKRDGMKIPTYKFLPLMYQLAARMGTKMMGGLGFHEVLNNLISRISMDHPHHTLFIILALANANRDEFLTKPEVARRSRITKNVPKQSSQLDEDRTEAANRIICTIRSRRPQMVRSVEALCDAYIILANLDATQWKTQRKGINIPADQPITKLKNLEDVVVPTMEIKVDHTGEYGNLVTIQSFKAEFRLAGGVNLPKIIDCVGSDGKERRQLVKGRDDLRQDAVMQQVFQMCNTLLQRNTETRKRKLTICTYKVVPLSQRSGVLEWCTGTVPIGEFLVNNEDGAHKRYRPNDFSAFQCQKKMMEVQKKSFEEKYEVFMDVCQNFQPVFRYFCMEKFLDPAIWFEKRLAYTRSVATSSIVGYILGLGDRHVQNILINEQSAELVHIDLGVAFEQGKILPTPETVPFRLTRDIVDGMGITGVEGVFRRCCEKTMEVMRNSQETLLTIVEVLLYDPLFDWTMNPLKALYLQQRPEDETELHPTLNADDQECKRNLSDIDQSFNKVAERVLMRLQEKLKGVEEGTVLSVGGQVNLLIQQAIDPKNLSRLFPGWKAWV

The compound `CS(=O)(=O)c1ccc(-c2cnc(N)c(-c3ccc(C(F)(F)F)nc3)c2)cc1` [MMV390048] yielded an IC90 in data set [1] of 40 nM. The lag phase in the data set on P. falciparum 3D7 strain came out at 24 h. In data set [2], the blood-stage specificity profile entry is “highest activity against the young schizont stage”. The same compound came in with an ED50 in the data set on P. berghei [3] (Plasmodium berghei, in Mus musculus, po, 72 h) of 0.57 mg/kg. In the data set with P. berghei [3] (four oral administrations (4, 24, 48, 72 hours after infection), measured at 96 hours), this compound displayed an ED90 of 1.1 mg/kg. Besides, the “in vivo parasite clearance rate” value in the data set on P. berghei [3] (single oral dose 100 mg/kg) is on record as “intermediate”. The “ED90 at day 7” value in [4] was determined as 0.57 mg/kg. Also, in the data set with P. falciparum (dose of 1 mg/kg (highest predicted kill rate)), the “parasitemia at the end of 4 days” value is below 0.01%. In the data set on P. falciparum (modeled blood concentration), the “MIC to inhibit growth” value is 0.071 µg/mL (≈ 0.18 µM). In addition, the IC50 was 285 nM in data set [5]; 214 nM in [6] (setting [26]); 140 nM in data set [7] (setting [26]); 90 nM in data set [8]; 111 nM in data set [9]; 16 nM in data set [17] (DD2). For the same compound, the IC50 is 70 to 90 nM in data set [17] (DD2, read-out: IC50 of resistant clones); 22.7 nM in [18]; 62.8 nM in data set [19]; 57.7 nM in data set [20]. Moreover, the “clearance rate (slope)” value in [6] (stage I to III, at IC50 concentration over 3 days) is on record as −6.09; in [7] (stage IV and V, at IC50 concentration over 3 days), −15.49. In data set [7], the “late-stage gametocytes killed faster than early-stage” value was 2.5 times. Besides, the “rate of onset of action” value in data set [7] (luciferase-expressing gametocytes) was determined as 24 h. Also, the inhibition at 1000 µM in data set [10] was below 25%. The “Prepatency (±SEM)” value in the data set on P. berghei [11] was 6.8 days (±0.28). Further, the “liver-stage IC99 (in vitro)” value in data set [12] is given as 90 nM. For the same compound, in [12] (in vitro IC99 corrected for AlbuMAX binding and plasma protein binding), the “in vivo IC99 (estimated)” value was 353 ± 32 nM and 138 ± 13 ng/ml. In addition, the Cmax in [13] came to 1980 ng/mL; in [14] (monkey, plasma, po, 20 mg/kg), 5700 ng/mL. This compound also gave a half-life in data set [13] of around 30 h. In data set [14] (20 mg/kg oral daily for 5 days), the “time plasma concentration above liver-stage IC99” value is 15.8 days. Moreover, in data set [14] (rhesus macaque (Macaca mulatta), in vivo), the “time plasma concentration above blood-stage MIC” value came to 20 days. The “serum albumin (AlbuMAX) binding” value in data set [15] is reported as 54%. Besides, the fraction unbound in [15] (plasma, protein binding, used for MIC correction) was 0.139. Also, in data set [16], the “localization of parasitophorous vacuole membrane protein UIS4” value is listed as “mislocalization”. Also, the Kd on PfPI4K [21] was determined as 300 nM; at PfPI4K [22], 100 nM. Also, the “effect of excess free compound on capture of P. falciparum PI4K by the beads” value on PfPI4K [21] (excess compound (10 µM for MMV390048)) is listed as “competitively inhibited”. For the same compound, the binding result at PI4KB (Q9UBF8) and at PI4KA (P42356) was “did not observe any binding” throughout. Also, the binding affinity result on ATM (Q13315) and on TNIK (Q9UKE5) was “low binding affinity” each time. Further, the “predicted elimination half-life in humans” value in [23] is reported as “about 90 hours”. For the same compound, the “predicted plasma clearance in humans” value in [23] was 0.02 liter/hour per kg. Also, in [23], the “predicted volume of distribution in humans” value was 2.8 L/kg. The absorption entry in data set [24] is reported as “well absorbed”. In addition, in data set [25], the kinetic solubility result was “not optimal”. In “in vivo”, this compound came in with a Vd of 1.3 to 3 L/kg. In the data set “in vivo”, this compound had a clearance of 0.6 to 6.5 mL/min/kg. Besides, the observed toxicity entry in the data set with P. cynomolgi is recorded as “without any observed toxicity”.

With `C[C@H]1[C@@H](O)O[C@@H]2O[C@@]3(C)CC[C@H]4[C@H](C)CC[C@@H]1[C@@]24OO3` [dihydroartemisinin, reference compound], the IC50 in [5] worked out at 12 nM.

On to `CCc1nc(N)nc(N)c1-c1ccc(Cl)cc1` [pyrimethamine, reference compound], for which the “IC50 fold higher at 24-hour compared to 72-hour time point” value in data set [2] (unsynchronized culture) is 7.8 fold.

The record behind these values is PMC5731459 (Science translational medicine, 2017).
